# Compound activity (PubChem)
# Compounds with a hit are over-represented: about 6.7% of the library has one in this group of screens.
# CHOP inh = blocks CHOP induction under ER stress; CHO-K1 CHOP-promoter luciferase, tunicamycin-induced, 15-18 h; 220,000 tested, 3.8% active; inhibition, % at 10 µM;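 active means compounds that reduced the stress-induced luciferase reporter signal by more than about 70% of percent inhibition, limit read from the data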;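 further: 0% = tunicamycin plus vehicle and 100% = wells without tunicamycin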
# CSC inhib = cancer stem cell inhibition | cancer stem cell-like cells viability, luminescence | inhibition, % at 7.5 µM | 300,000 tested, 1.1% active; in the data active means inhibition above about 75%; inconclusive means no clear call, values can overlap the other calls; tested in HMLE shEcad cells
# PREPL inhibitor = inhibitors of human prolyl oligopeptidase-like enzyme PREPL | inhibition, % at 5.96 µM | recombinant PREPL, fluorescence polarization activity-based probe | AID 2751 | 320,000 tested, 0.68% active; in the data active means inhibition above about 43%;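 further: 0% = enzyme with DMSO and 100% = wells lacking enzyme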
# Target sequence (Q4J6C6 whole entry, looked up): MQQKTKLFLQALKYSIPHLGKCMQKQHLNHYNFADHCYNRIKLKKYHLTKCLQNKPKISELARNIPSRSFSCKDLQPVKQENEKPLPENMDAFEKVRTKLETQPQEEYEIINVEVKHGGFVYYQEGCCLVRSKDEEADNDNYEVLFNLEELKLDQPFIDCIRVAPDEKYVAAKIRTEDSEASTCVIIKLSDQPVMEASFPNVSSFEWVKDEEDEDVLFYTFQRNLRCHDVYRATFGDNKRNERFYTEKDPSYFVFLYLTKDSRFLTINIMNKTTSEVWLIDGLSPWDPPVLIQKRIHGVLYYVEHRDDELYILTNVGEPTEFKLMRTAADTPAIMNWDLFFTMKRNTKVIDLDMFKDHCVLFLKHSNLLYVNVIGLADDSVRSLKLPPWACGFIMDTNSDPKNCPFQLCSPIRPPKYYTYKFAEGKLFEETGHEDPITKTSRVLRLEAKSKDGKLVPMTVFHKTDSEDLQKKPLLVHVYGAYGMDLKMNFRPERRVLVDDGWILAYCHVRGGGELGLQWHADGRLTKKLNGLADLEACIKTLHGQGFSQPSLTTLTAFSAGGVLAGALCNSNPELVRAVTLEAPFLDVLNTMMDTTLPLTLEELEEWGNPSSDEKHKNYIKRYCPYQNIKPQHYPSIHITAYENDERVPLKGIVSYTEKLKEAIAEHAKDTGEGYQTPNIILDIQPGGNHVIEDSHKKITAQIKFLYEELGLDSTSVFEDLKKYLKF
# Beta cell apopt = beta cell apoptosis inhibition; 300,000 tested, 0.8% active; protection from apoptosis, % (test concentration not listed); AID 435005; INS-1E cytokine-induced death, ATP luminescence, 48 h; percent of positive-control rescue, neutral wells zero;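 active means Every replicate reaches about 75%, or at least half do and their mean reaches it too, limit read from the data; inconclusive means At least half of replicates reach the limit but their mean does not; inactive means Under half of replicates reach the limit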;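 further: 0% = cytokine-treated negative control wells and 100% = positive control rescue; higher means more ATP so stronger rescue from cytokine killing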
# T cruzi inh = T. cruzi replication inhibition | T. cruzi beta-gal in NIH3T3, luminescence, 90 h | inhibition, % (no concentration beside the values) | 300,000 tested, 1.4% active | AID 1885;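 active means mean inhibition across valid replicates above about 55%, limit read from the data; inconclusive means mean below that limit but half or more replicates reach it; inactive means mean below it, under half of replicates reach it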;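 further: signal also drops with host cell toxicity which is not excluded here; 0% = plate median of DMSO wells and 100% = zero luminescence signal; higher percent means less beta-gal luminescence so fewer parasites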
#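 System: Mouse NIH/3T3 fibroblasts infected with β-gal-expressing T. cruzi Tulahuen C4 | Quantity: NIH/3T3 cells, 5,000 per well | Reagent: 5000 reporter trypomastigotes per well | Dosing: Compound pinned at 50 nL/well, DMSO | Schedule: 3 h host attachment, then at least 90 h co-culture | Detection: GalScreen luminescence, 60 min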
# GRIN3A LBD mod = modulates the human NR3A ligand-binding domain. Tm shift relative to glycine control, % at 25 µM. AID 1259313. 340,000 tested, 2.5% active. NR3A LBD differential scanning fluorimetry, Tm shift; 0% = protein alone, 100% = glycine-bound protein;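 active means melting temperature shift of at least 10% of the positive control shift, at one fixed dose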
# An asterisk follows results filed as active; u = inconclusive; x = not tested or not shown; ! = not confirmed by another sample.
SMILES,CHOP inh,CSC inhib,PREPL inhibitor,Beta cell apopt,T cruzi inh,GRIN3A LBD mod
Cc1cccc(NC(=O)c2ccccc2OCC(=O)N2CCCC2)c1C,8.4,-4.6,18.7,3.1,-0.6,x
O=c1nc2n(CCO)c3ccccc3cc-2c(=O)[nH]1,x,x,x,x,x,-0.1
C[C@H](CO)N1C[C@H](C)[C@@H](CN(C)C(=O)Nc2ccc3c(c2)OCO3)Oc2c(NC(=O)Nc3ccc(C(F)(F)F)cc3)cccc2C1=O,x,39.3,10.5,3.3,x,21.2*
Cn1cccc1-c1nc2ccc(NC(=O)c3ccc([N+](=O)[O-])cc3)cc2[nH]1,39.0,2.4,17.6,x,28.1,27.1*
Cc1ccc(S(=O)(=O)c2ccc([N+](=O)[O-])cn2)cc1,x,100.2*,1.9,105.2*,67.4*,x
COc1ccc(CN(C(=O)c2ccc(C)cc2)C2CCS(=O)(=O)C2)cc1 (configuration not stated),x,-11.4,-1.2,-2.4,1.8,4.4
Cc1cc(-n2c(C)cc(C(=O)CCl)c2C)no1,-291.3,-6.1,-3.0,8.7,79.2*,-1.0
CCOC(=O)c1cc(CC)sc1NC(=O)Cc1ccccc1,85.3*,-5.9,17.4,4.8,40.1,-1.1
CCOC(=O)c1c(-c2cccs2)csc1NC(=O)CN1CC(C)OC(C)C1 (configuration not stated),84.5*,10.3,-0.8,8.8,49.3,1.0
CC[C@H](C)Cc1cn([C@@H](CCCCNC(=O)OC(C)(C)C)C(=O)NCCCCCCCCCCC(=O)N2CCN(C(=O)OC(C)(C)C)CC2)nn1,x,14.6,3.0,81.8*,x,-0.8
CCCCC#Cc1nc(N)c2ncn([C@@H]3O[C@H](C(=O)NCC)[C@@H](O)[C@H]3O)c2n1,19.6,x,x,x,x,x
OC(COCc1ccccc1)CN1CCCC1 (configuration not stated),-4.7,-3.9,8.9,-7.7,u,10.5*
CCCCC1(C)OC(=O)C(=Cc2ccc(N(C)C)cc2)C(=O)O1 (configuration not stated),8.7,0.5,5.4,-1.7,-7.8,5.2
CC(=O)N=c1sc2c3ccccc3ccc2n1C,4.2,12.7,-19.8,0.5,65.9*,0.7
Cn1nc(-c2ccc(C(=O)Nc3cccnc3)cc2)c2ccccc2c1=O,19.9,-15.2,-5.9,-3.8,11.0,-0.8
CCOc1cc(/C=C2\C(=N)N3N=C(S(=O)(=O)CC)SC3=NC2=O)ccc1OC(=O)c1ccco1,x,-9.9,38.3,2.8,-6.1,0.9
CCOC(=O)c1c(C)n(CCOc2ccccc2)c2ccc(O)cc12,x,-7.6,-5.0,-2.7,-7.6,0.9
COc1cc2cc(C(c3nnnn3C3CCCC3)N(C)C3CCCCC3)c(=O)[nH]c2cc1OC (configuration not stated),49.5,24.9,-1.3,-3.5,11.7,-0.1
CC(C)Oc1cccc(C(=O)C2CCCN(Cc3cnc(N4CCOCC4)s3)C2)c1 (configuration not stated),-10.6,-11.2,4.2,-1.9,58.8*,0.4
COc1ccc([N+](=O)[O-])cc1NC(=O)c1cn(-c2ccc(C)c(C)c2)c(=O)c2ccccc12,54.5,-2.0,2.2,3.9,-3.1,-1.8
Cc1c(-c2csc(N)n2)cnn1C,-20.7,-15.7,0.6,-3.7,-16.7,-0.6
C[C@@H]1CC[C@]2(C(=O)O)CC[C@]3(C)C(=CCC4[C@]56CC[C@@](O)(OC5)C(C)(C)C6CC[C@]43C)C2[C@H]1C (some centres not stated),x,96.1*,-23.6,2.8,x,-3.0
COc1ccc(Cc2noc(CN3CCCN(C4Cc5ccccc5C4)CC3)n2)cc1OC,24.6,17.2,4.5,3.0,60.0*,-0.1
O=C(NNS(=O)(=O)c1ccc(Br)cc1)c1sccc1-n1cccc1,5.1,8.8,13.6,-2.0,-10.6,13.8*
COc1cc(/C=C(\C#N)C(=O)Nc2cc(C(F)(F)F)ccc2Cl)ccc1OCC(=O)Nc1cccc(C(F)(F)F)c1,73.9*,-3.4,-3.2,-1.1,-4.1,0.9
SMILES,CHOP inh,CSC inhib,PREPL inhibitor,Beta cell apopt,T cruzi inh,GRIN3A LBD mod
CN(CC(=O)Nc1ccc(F)c(F)c1F)C(=O)/C=C/c1ccco1,x,-15.4,3.2,-5.0,x,0.9
CCCCCCCC(=O)N/N=C/c1ccc([N+](=O)[O-])o1,14.1,7.2,1.0,-0.2,47.3,-1.3
COc1cccc(C(=O)CSc2nnc(-c3cc(OC)c(OC)c(OC)c3)o2)c1,43.3,19.8,-4.5,-1.3,12.4,3.1
COc1ccccc1N(CC(O)CN1CCC(C)CC1)S(=O)(=O)c1ccccc1 (configuration not stated),x,0.9,-16.5,-0.2,16.5,0.2
CN(C)S(=O)(=O)c1ccc(Cl)c(C(=O)NNC(=O)c2ccc3c(c2)OCO3)c1,x,-13.4,0.7,0.7,x,1.1
Cc1ccc(CS(=O)Cc2ccc(C(=O)N3CCN(c4ccccc4)CC3)o2)cc1 (configuration not stated),x,-6.2,-2.9,-4.1,55.7*,1.3
Cc1nnc(-c2cccc(Br)c2)c2cn(-c3ccccc3)nc12,66.5,-1.8,-0.4,10.1,35.7,4.1
O=c1c2ccccc2n(Cc2cccc(F)c2)c(=O)n1C1CCCC1,81.6*,x,-7.9,-2.4,13.5,-11.0
Cn1nc([N+](=O)[O-])nc1Oc1ccc(C(C)(C)C)cc1,14.6,-0.7,2.2,-2.1,64.0*,-4.8
Cc1noc(C(F)(F)F)c1C(=O)NNC(=O)c1cccc(C(F)(F)F)c1,2.4,1.1,1.9,0.8,4.7,-0.7
O=C(NCc1ccccc1)C1=C[C@H](c2csc3ccccc23)C[C@H](OCc2ccc(CO)cc2)O1,28.6,14.0,17.9,23.6,41.9,-5.1
Cn1c(SCC(=O)c2ccc3c(c2)Cc2ccccc2-3)nnc1-c1cccc(N)c1,93.5*,-5.1,18.2,-6.2,1.0,0.5
CCOc1ccc(OCC)c(NS(=O)(=O)c2cccc3nsnc23)c1,83.2*,11.3,5.8,-4.2,14.4,-0.9
COc1ccc(S(=O)(=O)Nc2ccc(-n3cnnn3)cc2)cc1[N+](=O)[O-],x,-11.7,-8.3,-10.4,x,-1.5
Cc1ccc(C)c(NS(=O)(=O)c2ccc3c(c2)Cc2cc(S(=O)(=O)Nc4cc(C)ccc4C)ccc2-3)c1,83.0*,17.3,-7.8,2.7,x,18.0*
COc1cccc(CNC(=O)CCC2CCCN(c3cc(C)nc(N4CCCC4)n3)C2)c1 (configuration not stated),1.1,2.1,-0.1,4.7,19.5,-2.0
Cc1cccc(NC(=O)CC2SC(=NC3CCCCC3)NC2=O)c1 (configuration not stated),74.0*,-12.5,-3.8,-13.8,3.5,-6.6
CCOC(=O)Cn1c(S(=O)(=O)Cc2ccccc2Cl)nc(-c2ccccc2)c1-c1ccccc1,70.1*,13.7,-10.2,23.8,33.7,1.3
Clc1ccc(Oc2nc3c(Cl)cccc3s2)cc1Cl,30.0,-1.0,-1.8,2.7,7.2,-11.7
O=C1/C(=C\c2cccc(O)c2O)SC(=S)N1Cc1ccccc1,x,85.9*,1.9,-1.7,31.4,37.6*
CCN(c1cccc(C)c1)c1nc2ccsc2c(=O)s1,73.4*,-4.9,-7.6,0.7,-5.1,1.1
CCOC(=O)c1c(/N=C/N(C)C)sc(/C=N/Nc2ccccc2)c1-c1ccccc1,82.2*,15.2,3.7,-0.1,39.6,-1.7
Cc1ccc2sc(N(CCCN(C)C)C(=O)CCS(=O)(=O)c3ccccc3)nc2c1C,x,55.9,-24.1,-2.5,62.5*,-0.1
CCNC(=S)N(CCc1c(C)[nH]c2ccc(Cl)cc12)Cc1ccco1,24.9,-1.6,-1.2,2.6,71.9*,8.6
COc1ccc(S(=O)(=O)NNC(=O)c2sccc2-n2cccc2)cc1,0.8,-9.7,-9.5,-1.7,-0.2,-1.0
